Experimental data as given in paper PMC4203514 (Autophagy, 2014).

Columns and labels:
Type in all cases: in vivo, human
[1] = Population pharmacokinetics of HCQ in whole blood; settings: for Vd/F: human, oral, Vc/F, apparent central volume of distribution
How it was run: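 Whole blood was sampled in sodium heparin pre-dose and at 2, 4, 8 and 12 wk and 6 mo, then stored at −70 °C. Samples were assayed in duplicate by HPLC-MS/MS with a deuterated internal standard against a 1/x-weighted linear curve (1–5000 ng/mL; LLOQ 1.0 ng/mL). One- and two-compartment first-order models were fitted by nonlinear mixed-effects (Lindstrom-Bates) with log-normal inter-individual variability. Precision came from 1000 bootstrap runs, and individual parameters were used for profile simulations.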

[2] = tested on: peripheral blood mononuclear cells; assay: PK-PD CART analysis of HCQ peak concentration versus AV accumulation in PBMC
How it was run: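 Exploratory classification and regression trees analysis used 26 patients with complete PK and PD data. The target was change in PBMC AV count from baseline to 2 wk. Predictors were Cmin, Cmax and AUC, taken from model-simulated individual blood profiles. The PK-PD relationship was also examined after 4 wk of combined therapy. The Cmax threshold was tested by Kruskal-Wallis (medians) and Kolmogorov-Smirnov two-sample tests.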

[3] = tested on: peripheral blood mononuclear cells; assay: Autophagic vacuole; settings: after 2 wk run-in of HCQ; baseline 2.19
[4] = tested on: patients with advanced solid tumors; assay: Treatment-related adverse events by grade
How it was run: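 Patients who took at least one dose of the oral test compound, given with a dose-intense oral alkylating agent, were evaluable for toxicity. Adverse events were graded by NCI Common Toxicity Criteria v3.0, and haematological toxicities were attributed to the alkylating agent. Complete blood counts were done weekly for the first 6 wk and biweekly thereafter. Treatment ran in 28 d cycles.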

[5] = population PK, 1000 bootstrap runs
[6] = population PK, whole blood, 35 patients

For `CCN(CCO)CCCC(C)Nc1ccnc2cc(Cl)ccc12` (centres unmarked) [HCQ, hydroxychloroquine], the Vd/F ([1]; whole blood, bootstrap estimate, population PK, 1000 bootstrap runs) was 500 L, the Vd/F ([1]; whole blood, model estimate, population PK, 35 patients) was 486 L and the “Cl/F, apparent oral clearance, bootstrap estimate” value [1, 5] was 10.085 L/h. The “Ka, absorption rate constant, bootstrap estimate” value [1, 5] was 0.999 h⁻¹, the “Vp/F, apparent peripheral volume of distribution, bootstrap estimate” value [1, 5] was 1400.415 L and the “Cl/F, apparent oral clearance, model estimate” value [1, 6] was 9.975 L/h. The “Ka, absorption rate constant, model estimate” value [1, 6] was 0.998 h⁻¹, the “Vp/F, apparent peripheral volume of distribution, model estimate” value [1, 6] was 1406.52 L and the “Time to steady-state HCQ blood concentration, on average” value ([1]; simulated for individual patients with final PK model, (16 d)) was 400 h. The “Threshold HCQ Cmax that correlated with AV accumulation (CART)” value ([2]; after 2 wk of single agent HCQ, 26 patients) was 1554 ng/mL, the “Threshold HCQ Cmax for AV change (CART)” value ([2]; baseline to 4 wk of combined therapy (TMZ + HCQ), 21 patients) was 856 ng/mL and the “Median AV change from baseline to 2 wk” value ([2]; patients with Cmax above 1554 ng/mL (n = 18), IQR -0.45, 1.37) was 0.89. For the same compound, the “Median AV change from baseline to 2 wk” value ([2]; patients with Cmax below 1554 ng/mL (n = 8), IQR −1.35, 0.03) was −0.21, the “Mean AV count per cell in PBMC” value [3] was 2.45 and the “Abdominal fullness G1/G2” value ([4]; All patients, HCQ with TMZ) was 2 (6) No. (%). For the same compound, the “Abdominal pain G1/G2” value ([4]; All patients, HCQ with TMZ) was 2 (6) No. (%), the “Anemia G1/G2” value ([4]; All patients, HCQ with TMZ) was 1 (3) No. (%) and the “Anemia G3/G4” value ([4]; All patients, HCQ with TMZ) was 1 (3) No. (%). For the same compound, the “Anorexia G1/G2” value ([4]; All patients, HCQ with TMZ) was 13 (35) No. (%), the “Bradycardia G1/G2” value ([4]; All patients, HCQ with TMZ) was 2 (6) No. (%) and the “Constipation G1/G2” value ([4]; All patients, HCQ with TMZ) was 8 (22) No. (%). The “Diarrhea G1/G2” value ([4]; All patients, HCQ with TMZ) was 9 (24) No. (%), the “Dizziness G1/G2” value ([4]; All patients, HCQ with TMZ) was 2 (6) No. (%) and the “Dyspepsia G1/G2” value ([4]; All patients, HCQ with TMZ) was 2 (6) No. (%). For the same compound, the “Headaches G1/G2” value ([4]; All patients, HCQ with TMZ) was 3 (8) No. (%), the “Hypotension G1/G2” value ([4]; All patients, HCQ with TMZ) was 3 (8) No. (%) and the “Leukopenia G3/G4” value ([4]; All patients, HCQ with TMZ) was 1 (3) No. (%). The “Lymphopenia G1/G2” value ([4]; All patients, HCQ with TMZ) was 5 (14) No. (%), the “Lymphopenia G3/G4” value ([4]; All patients, HCQ with TMZ) was 5 No. (%) and the “Myalgias G1/G2” value ([4]; All patients, HCQ with TMZ) was 2 (6) No. (%). For the same compound, the “Nausea G1/G2” value ([4]; All patients, HCQ with TMZ) was 24 (65) No. (%), the “Nausea G3/G4” value ([4]; All patients, HCQ with TMZ) was 1 (3) No. (%) and the “Neutropenia G3/G4” value ([4]; All patients, HCQ with TMZ) was 2 (6) No. (%). The “Pruritus G1/G2” value ([4]; All patients, HCQ with TMZ) was 4 (12) No. (%), the “Rash G1/G2” value ([4]; All patients, HCQ with TMZ) was 3 (8) No. (%) and the “Rash G3/G4” value ([4]; All patients, HCQ with TMZ) was 1 (3) No. (%). The “Taste change G1/G2” value ([4]; All patients, HCQ with TMZ) was 2 (6) No. (%), the “Thrombocytopenia G1/G2” value ([4]; All patients, HCQ with TMZ) was 5 (14) No. (%) and the “Thrombocytopenia G3/G4” value ([4]; All patients, HCQ with TMZ) was 2 (6) No. (%). For the same compound, the “Vomiting G3/G4” value ([4]; All patients, HCQ with TMZ) was 1 (3) No. (%), the “Abdominal fullness G1/G2” value ([4]; HCQ 200 mg (n = 3) with TMZ) was 1 (33) No. (%) and the “Anorexia G1/G2” value ([4]; HCQ 200 mg (n = 3) with TMZ) was 1 (33) No. (%). The “Constipation G1/G2” value ([4]; HCQ 200 mg (n = 3) with TMZ) was 1 (33) No. (%), the “Fatigue G1/G2” value ([4]; HCQ 200 mg (n = 3) with TMZ) was 1 (33) No. (%) and the “Lymphopenia G1/G2” value ([4]; HCQ 200 mg (n = 3) with TMZ) was 1 (33) No. (%). For the same compound, the “Lymphopenia G3/G4” value ([4]; HCQ 200 mg (n = 3) with TMZ) was 1 (33) No. (%), the “Nausea G1/G2” value ([4]; HCQ 200 mg (n = 3) with TMZ) was 1 (33) No. (%) and the “Vomiting G1/G2” value ([4]; HCQ 200 mg (n = 3) with TMZ) was 1 (33) No. (%). The “Abdominal fullness G1/G2” value ([4]; HCQ 400 mg (n = 4) with TMZ) was 1 (25) No. (%), the “Anorexia G1/G2” value ([4]; HCQ 400 mg (n = 4) with TMZ) was 1 (25) No. (%) and the “Diarrhea G1/G2” value ([4]; HCQ 400 mg (n = 4) with TMZ) was 1 (25) No. (%). For the same compound, the “Fatigue G1/G2” value ([4]; HCQ 400 mg (n = 4) with TMZ) was 2 (50) No. (%), the “Hypotension G1/G2” value ([4]; HCQ 400 mg (n = 4) with TMZ) was 1 (25) No. (%) and the “Lymphopenia G3/G4” value ([4]; HCQ 400 mg (n = 4) with TMZ) was 2 (50) No. (%). For the same compound, the “Myalgias G1/G2” value ([4]; HCQ 400 mg (n = 4) with TMZ) was 1 (25) No. (%), the “Nausea G1/G2” value ([4]; HCQ 400 mg (n = 4) with TMZ) was 4 (100) No. (%) and the “Thrombocytopenia G1/G2” value ([4]; HCQ 400 mg (n = 4) with TMZ) was 1 (25) No. (%). For the same compound, the “Vomiting G1/G2” value ([4]; HCQ 400 mg (n = 4) with TMZ) was 3 (75) No. (%) and the “Anorexia G1/G2” value ([4]; HCQ 800 mg (n = 15) with TMZ) was 5 (33) No. (%).
